Measured values taken from ChEMBL document CHEMBL4014306, “Pyrazolopyrimidines as Potent Stimulators for Transient Receptor Potential Canonical 3/6/7 Channels” (J Med Chem, 2017).
Active and inactive are the calls of the source. No cut-off for these calls is given here.

molecular target: T1, Short transient receptor potential channel 4 (Mus musculus, UniProt Q9QUQ5); assay: Antagonist activity at mouse TRPC4beta expressed in HEK293 cells co-expressing MOR decrease in DAMGO-evoked intracellular calcium level by Fluo-8-AM dye-based fluorescence assay; type: cell-based
T1 sequence (Q9QUQ5 whole entry): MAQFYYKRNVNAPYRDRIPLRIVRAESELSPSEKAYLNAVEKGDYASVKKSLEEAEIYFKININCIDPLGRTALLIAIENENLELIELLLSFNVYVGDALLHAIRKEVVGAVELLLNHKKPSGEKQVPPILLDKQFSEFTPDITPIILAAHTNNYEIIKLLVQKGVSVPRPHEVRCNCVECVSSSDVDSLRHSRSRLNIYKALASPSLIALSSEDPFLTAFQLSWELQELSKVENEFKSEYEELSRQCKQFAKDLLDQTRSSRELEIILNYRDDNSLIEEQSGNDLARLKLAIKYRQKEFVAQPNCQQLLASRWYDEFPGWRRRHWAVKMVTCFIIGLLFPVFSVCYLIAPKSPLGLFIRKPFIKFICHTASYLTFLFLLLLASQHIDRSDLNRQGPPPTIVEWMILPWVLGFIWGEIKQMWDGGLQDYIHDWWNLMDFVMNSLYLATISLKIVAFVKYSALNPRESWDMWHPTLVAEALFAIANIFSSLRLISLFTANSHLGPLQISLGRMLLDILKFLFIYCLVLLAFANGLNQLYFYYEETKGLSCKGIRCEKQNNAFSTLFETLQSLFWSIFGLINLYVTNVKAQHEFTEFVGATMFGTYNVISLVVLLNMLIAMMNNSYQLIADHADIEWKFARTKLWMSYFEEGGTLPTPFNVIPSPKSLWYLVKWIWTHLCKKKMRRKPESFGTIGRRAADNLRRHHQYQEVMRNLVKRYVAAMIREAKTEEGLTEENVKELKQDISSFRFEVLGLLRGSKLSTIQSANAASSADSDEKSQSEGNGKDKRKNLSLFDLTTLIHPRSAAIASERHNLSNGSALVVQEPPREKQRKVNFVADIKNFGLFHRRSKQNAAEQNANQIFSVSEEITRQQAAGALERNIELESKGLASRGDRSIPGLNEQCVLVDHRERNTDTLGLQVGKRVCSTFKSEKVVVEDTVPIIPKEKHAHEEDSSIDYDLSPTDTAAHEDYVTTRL
How it was run: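 MOR/TRPC4β HEK293 cells loaded with Ca2+ dye. Compound given before 1 μM DAMGO. IC50 estimated from one experiment in triplicate.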

Row | IC50 | SMILES
1 | Not Active | Cc1nn2c(O)cc(C3CCN(C(=O)OCc4ccccc4)CC3)nc2c1-c1ccc(Cl)cc1
2 | Not Active | CCOC(=O)N1CCC(c2cc(O)n3nc(C)c(-c4ccc(C(F)(F)F)cc4)c3n2)CC1
3 | Not Active | Cc1nn2c(O)cc(C3CCN(C(=O)OCc4ccccc4)CC3)nc2c1-c1ccc(F)cc1

Row | SMILES | IC50
4 | CCOC(=O)N1CCC(c2cc(O)n3nc(C)c(-c4ccc(F)cc4)c3n2)CC1 | Not Active

molecular target: T2, Short transient receptor potential channel 5 (Homo sapiens) (UniProt Q9UL62); assay: Agonist activity at human TRPC5 expressed in HEK293 cells assessed as induction of membrane depolarization at 33 uM measured for 2.5 mins by FLIPR membrane potential dye-based fluorescence assay; type: cell-based
T2 sequence (whole entry): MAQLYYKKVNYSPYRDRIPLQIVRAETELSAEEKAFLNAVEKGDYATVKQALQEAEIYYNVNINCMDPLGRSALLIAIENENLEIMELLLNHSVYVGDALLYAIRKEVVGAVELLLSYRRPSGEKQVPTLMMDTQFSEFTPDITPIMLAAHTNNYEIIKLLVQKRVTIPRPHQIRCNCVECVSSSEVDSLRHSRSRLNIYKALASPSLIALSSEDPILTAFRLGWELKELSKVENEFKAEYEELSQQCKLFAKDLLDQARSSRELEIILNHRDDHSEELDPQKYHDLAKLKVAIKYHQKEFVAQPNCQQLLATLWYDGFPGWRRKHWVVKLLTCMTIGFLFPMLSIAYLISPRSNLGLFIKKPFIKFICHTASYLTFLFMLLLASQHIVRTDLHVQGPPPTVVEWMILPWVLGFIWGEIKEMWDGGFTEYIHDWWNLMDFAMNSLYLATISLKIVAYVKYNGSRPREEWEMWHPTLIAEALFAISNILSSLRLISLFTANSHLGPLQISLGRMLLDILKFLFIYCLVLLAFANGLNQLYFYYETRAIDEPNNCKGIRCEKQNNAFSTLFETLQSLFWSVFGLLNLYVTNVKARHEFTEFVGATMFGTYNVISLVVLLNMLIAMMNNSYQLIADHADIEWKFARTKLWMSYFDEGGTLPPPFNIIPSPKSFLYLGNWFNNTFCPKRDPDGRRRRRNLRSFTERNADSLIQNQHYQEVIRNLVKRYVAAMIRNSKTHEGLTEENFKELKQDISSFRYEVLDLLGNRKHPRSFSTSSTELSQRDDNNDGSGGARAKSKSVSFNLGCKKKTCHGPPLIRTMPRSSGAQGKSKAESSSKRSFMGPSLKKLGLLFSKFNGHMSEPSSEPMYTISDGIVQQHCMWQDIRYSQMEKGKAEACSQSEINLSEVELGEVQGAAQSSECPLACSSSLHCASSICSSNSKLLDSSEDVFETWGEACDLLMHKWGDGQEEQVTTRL

Row | Activity | SMILES
5 | inactive | Cc1nn2c(O)cc(C3CCN(C(=O)OCc4ccccc4)CC3)nc2c1-c1ccc(Cl)cc1
6 | inactive | CCOC(=O)N1CCC(c2cc(O)n3nc(C)c(-c4ccc(C(F)(F)F)cc4)c3n2)CC1
7 | inactive | Cc1nn2c(O)cc(C3CCN(C(=O)OCc4ccccc4)CC3)nc2c1-c1ccc(F)cc1

Row | SMILES | Activity
8 | CCOC(=O)N1CCC(c2cc(O)n3nc(C)c(-c4ccc(F)cc4)c3n2)CC1 | inactive

molecular target: T3, Short transient receptor potential channel 4 (Mus musculus) (UniProt Q9QUQ5); assay: Agonist activity at mouse TRPC4beta expressed in HEK293 cells co-expressing MOR assessed as increase in intracellular calcium level at 33 uM measured for 2.5 mins by Fluo-8-AM dye-based fluorescence assay; type: cell-based
T3 sequence (whole entry): T1 sequence (Q9QUQ5 whole entry)

Row | Activity | SMILES
9 | inactive | Cc1nn2c(O)cc(C3CCN(C(=O)OCc4ccccc4)CC3)nc2c1-c1ccc(Cl)cc1
10 | inactive | CCOC(=O)N1CCC(c2cc(O)n3nc(C)c(-c4ccc(C(F)(F)F)cc4)c3n2)CC1
11 | inactive | Cc1nn2c(O)cc(C3CCN(C(=O)OCc4ccccc4)CC3)nc2c1-c1ccc(F)cc1

Row | SMILES | Activity
12 | CCOC(=O)N1CCC(c2cc(O)n3nc(C)c(-c4ccc(F)cc4)c3n2)CC1 | inactive

molecular target: Transient receptor potential cation channel subfamily M member 8 (Mus musculus) (UniProt Q8R4D5); assay: Inhibition of mouse TRPM8 expressed in HEK293 cells assessed as decrease in menthol-evoked increase in intracellular calcium level at 22 uM preincubated for 2 mins followed by menthol addition measured for 2.5 mins by Fluo8-AM dye-based fluorescence assay relative to control
Sequence (Q8R4D5 whole entry): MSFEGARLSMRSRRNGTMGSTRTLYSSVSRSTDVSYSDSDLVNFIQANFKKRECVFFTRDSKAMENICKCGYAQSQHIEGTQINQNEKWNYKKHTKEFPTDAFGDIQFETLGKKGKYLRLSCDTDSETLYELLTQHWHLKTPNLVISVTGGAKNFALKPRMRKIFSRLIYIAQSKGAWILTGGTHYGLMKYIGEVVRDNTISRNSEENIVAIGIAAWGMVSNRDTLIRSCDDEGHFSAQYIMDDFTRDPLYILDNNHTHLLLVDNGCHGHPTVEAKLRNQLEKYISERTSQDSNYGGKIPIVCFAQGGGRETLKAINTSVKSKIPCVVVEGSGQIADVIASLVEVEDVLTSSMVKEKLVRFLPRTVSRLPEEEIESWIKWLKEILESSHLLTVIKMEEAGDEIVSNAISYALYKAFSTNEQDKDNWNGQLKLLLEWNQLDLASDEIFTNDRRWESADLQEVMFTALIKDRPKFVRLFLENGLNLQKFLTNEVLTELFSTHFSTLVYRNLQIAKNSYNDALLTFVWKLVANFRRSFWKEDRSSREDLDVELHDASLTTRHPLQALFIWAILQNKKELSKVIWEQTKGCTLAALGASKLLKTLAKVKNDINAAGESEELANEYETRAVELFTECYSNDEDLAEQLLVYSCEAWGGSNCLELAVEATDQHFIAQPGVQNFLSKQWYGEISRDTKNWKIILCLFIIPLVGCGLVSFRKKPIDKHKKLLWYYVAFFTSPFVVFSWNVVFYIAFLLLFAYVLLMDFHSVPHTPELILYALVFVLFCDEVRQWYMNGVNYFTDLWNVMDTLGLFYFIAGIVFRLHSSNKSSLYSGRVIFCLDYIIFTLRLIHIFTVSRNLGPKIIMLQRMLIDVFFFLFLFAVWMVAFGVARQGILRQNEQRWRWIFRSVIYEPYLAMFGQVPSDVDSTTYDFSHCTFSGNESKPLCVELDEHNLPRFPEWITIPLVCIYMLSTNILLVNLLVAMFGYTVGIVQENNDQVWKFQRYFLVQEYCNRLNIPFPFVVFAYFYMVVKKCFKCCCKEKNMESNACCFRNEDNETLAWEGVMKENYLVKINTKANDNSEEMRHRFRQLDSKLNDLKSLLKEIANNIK

Row | inhibition [%] | SMILES
13 | 17 | CCOC(=O)N1CCC(c2cc(O)n3nc(C)c(-c4ccc(C(F)(F)F)cc4)c3n2)CC1
14 | 35 | Cc1nn2c(O)cc(C3CCN(C(=O)OCc4ccccc4)CC3)nc2c1-c1ccc(F)cc1

Row | SMILES | inhibition [%]
15 | CCOC(=O)N1CCC(c2cc(O)n3nc(C)c(-c4ccc(F)cc4)c3n2)CC1 | 22
